Measurements published in ChEMBL document CHEMBL4765230, “Discovery of Orally Efficacious Phosphoinositide 3-Kinase δ Inhibitors with Improved Metabolic Stability” (J Med Chem, 2016).

Experiments:
[1] = Inhibition of PI3Kdelta in rat whole blood assessed as reduction in anti-IgD induced B-cell activation by measuring decrease in CD86 surface expression by flow cytometry analysis
Rattus norvegicus = species: Rattus norvegicus; test: as above
[2] = Clearance in rat at 1 mg/kg, iv; format: ADME, organism-based; conditions: in vivo
[3] = biological target: T1, Phosphatidylinositol 4,5-bisphosphate 3-kinase catalytic subunit gamma isoform (Homo sapiens, UniProt P48736); test: Inhibition of PI3K p110gamma in human basophil assessed as reduction in fMLP-induced basophil activation in presence of 25% serum by flow cytometry analysis; format: tissue-based
Method in brief: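 Basophil activation via fMLP (p110γ) in 25% serum or in isolated WBCs in low serum, with increasing compound concentrations. Anti-CD63-FITC/anti-CCR3-PE staining; ≥150 (25% serum) or ≥75 (low serum) CCR3-high basophils gated; % CD63-positive normalized to 0.3% DMSO vehicle; concentration corrected for reagent dilution.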

[4] = biological target: T2, Phosphatidylinositol 4,5-bisphosphate 3-kinase catalytic subunit delta isoform (Homo sapiens) (UniProt O00329); conditions: Blood, time 7.0 day
T2 sequence (whole entry): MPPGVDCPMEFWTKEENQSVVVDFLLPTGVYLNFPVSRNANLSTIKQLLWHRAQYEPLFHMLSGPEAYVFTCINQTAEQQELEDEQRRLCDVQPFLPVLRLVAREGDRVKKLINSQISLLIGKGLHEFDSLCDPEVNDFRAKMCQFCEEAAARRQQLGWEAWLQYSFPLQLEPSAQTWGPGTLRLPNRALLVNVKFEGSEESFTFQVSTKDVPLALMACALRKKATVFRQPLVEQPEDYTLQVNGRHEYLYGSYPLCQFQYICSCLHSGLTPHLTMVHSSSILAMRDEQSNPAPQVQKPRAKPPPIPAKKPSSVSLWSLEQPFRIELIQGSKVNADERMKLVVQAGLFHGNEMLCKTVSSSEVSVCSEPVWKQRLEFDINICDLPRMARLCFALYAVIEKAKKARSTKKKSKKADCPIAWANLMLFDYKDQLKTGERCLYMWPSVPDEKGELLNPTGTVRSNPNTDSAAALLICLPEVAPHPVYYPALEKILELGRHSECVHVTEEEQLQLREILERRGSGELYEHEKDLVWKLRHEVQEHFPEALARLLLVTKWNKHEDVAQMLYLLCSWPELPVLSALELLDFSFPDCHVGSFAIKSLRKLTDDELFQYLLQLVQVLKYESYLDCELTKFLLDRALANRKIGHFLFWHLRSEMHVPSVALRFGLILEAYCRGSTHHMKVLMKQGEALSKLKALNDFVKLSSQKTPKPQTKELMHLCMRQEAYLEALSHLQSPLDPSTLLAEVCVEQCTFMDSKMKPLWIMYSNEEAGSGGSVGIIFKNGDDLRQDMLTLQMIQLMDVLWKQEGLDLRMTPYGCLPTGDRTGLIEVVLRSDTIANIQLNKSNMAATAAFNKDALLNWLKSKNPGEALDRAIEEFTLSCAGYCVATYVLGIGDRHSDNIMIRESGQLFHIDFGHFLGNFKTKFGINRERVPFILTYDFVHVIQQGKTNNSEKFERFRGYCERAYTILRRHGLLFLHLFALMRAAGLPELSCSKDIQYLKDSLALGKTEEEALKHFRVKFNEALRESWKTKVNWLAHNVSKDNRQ

[5] = In vivo inhibition of PI3Kdelta in Lewis rat model of Freund's incomplete adjuvant-induced arthritis at 3 mg/kg, po bid administered for 7 days at 12 hrs interval starting from day 10 to day 16 post-immunization relative to control; format: functional; conditions: 168 h, time 7 day
Method in brief: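 CIA Lewis rats dosed orally twice daily for 7 days at 0.3, 1 or 3 mg/kg; blood/plasma drug levels taken on day 7, 12 h after final dose, and related to PI3Kδ inhibition at trough.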

[6] = Terminal half life in cynomolgus monkey at 1 mg/kg, iv measured over 24 hrs by LC/MS/MS analysis; format: ADME, organism-based, Macaca fascicularis; conditions: in vivo, read-out: beta t1/2 (converted)
Method in brief: (§1)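 Single intravenous dose of 1 mg/kg. Vehicles: rats and dogs 5% ethanol/55% PEG 400/40% water; cynomolgus monkeys 5% ethanol/22% PEG 400/73% water; rhesus monkeys 5% ethanol/25% PEG 400/70% water. Plasma concentration–time data gave Vss and iv half-life. Reported as mean ± SD, n = 3.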

[7] = biological target: T1, Phosphatidylinositol 4,5-bisphosphate 3-kinase catalytic subunit gamma isoform; test: Inhibition of human full length PI3K p110gamma using […] as substrate measured after 30 mins by TR-FRET assay
[8] = MRT in Beagle dog at 1 mg/kg, iv measured over 24 hrs by LC/MS/MS analysis; format: ADME, organism-based, Canis lupus familiaris; conditions: in vivo
Method in brief: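 Intravenous 1 mg/kg and oral 5 mg/kg doses. Vehicle: 5% ethanol/55% PEG 400/40% water for rats and dogs; 5% ethanol/22% PEG 400/73% water for cynomolgus; 5% ethanol/25% PEG 400/70% water for rhesus. Half-life and MRT from iv; mean ± SD, n = 3 per route.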

[9] = Cmax in Lewis rat at 5 mg/kg, po administered as single dose measured at 2 hrs; format: ADME, organism-based; design: route oral, dose 5 mg/kg, time 2 hrs; conditions: in vivo
Method in brief: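 Female Lewis rats given a single oral dose of 1 or 5 mg/kg; plasma concentration–time profiles determined; mean ± SD, n = 3.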

[10] = Oral bioavailability in rat at 5 mg/kg; format: ADME, organism-based; conditions: in vivo
[11] = Terminal half life in rhesus monkey at 1 mg/kg, iv measured over 24 hrs by LC/MS/MS analysis; format: ADME, organism-based, Macaca mulatta; conditions: in vivo, read-out: beta t1/2 (converted)
Method in brief: as §1

[12] = Selectivity index, ratio of IC50 for inhibition of human full length PI3K p110alpha/p85alpha to IC50 for inhibition of human full length PI3K p110delta/p85alpha

T1 sequence (P48736 whole entry, canonical isoform): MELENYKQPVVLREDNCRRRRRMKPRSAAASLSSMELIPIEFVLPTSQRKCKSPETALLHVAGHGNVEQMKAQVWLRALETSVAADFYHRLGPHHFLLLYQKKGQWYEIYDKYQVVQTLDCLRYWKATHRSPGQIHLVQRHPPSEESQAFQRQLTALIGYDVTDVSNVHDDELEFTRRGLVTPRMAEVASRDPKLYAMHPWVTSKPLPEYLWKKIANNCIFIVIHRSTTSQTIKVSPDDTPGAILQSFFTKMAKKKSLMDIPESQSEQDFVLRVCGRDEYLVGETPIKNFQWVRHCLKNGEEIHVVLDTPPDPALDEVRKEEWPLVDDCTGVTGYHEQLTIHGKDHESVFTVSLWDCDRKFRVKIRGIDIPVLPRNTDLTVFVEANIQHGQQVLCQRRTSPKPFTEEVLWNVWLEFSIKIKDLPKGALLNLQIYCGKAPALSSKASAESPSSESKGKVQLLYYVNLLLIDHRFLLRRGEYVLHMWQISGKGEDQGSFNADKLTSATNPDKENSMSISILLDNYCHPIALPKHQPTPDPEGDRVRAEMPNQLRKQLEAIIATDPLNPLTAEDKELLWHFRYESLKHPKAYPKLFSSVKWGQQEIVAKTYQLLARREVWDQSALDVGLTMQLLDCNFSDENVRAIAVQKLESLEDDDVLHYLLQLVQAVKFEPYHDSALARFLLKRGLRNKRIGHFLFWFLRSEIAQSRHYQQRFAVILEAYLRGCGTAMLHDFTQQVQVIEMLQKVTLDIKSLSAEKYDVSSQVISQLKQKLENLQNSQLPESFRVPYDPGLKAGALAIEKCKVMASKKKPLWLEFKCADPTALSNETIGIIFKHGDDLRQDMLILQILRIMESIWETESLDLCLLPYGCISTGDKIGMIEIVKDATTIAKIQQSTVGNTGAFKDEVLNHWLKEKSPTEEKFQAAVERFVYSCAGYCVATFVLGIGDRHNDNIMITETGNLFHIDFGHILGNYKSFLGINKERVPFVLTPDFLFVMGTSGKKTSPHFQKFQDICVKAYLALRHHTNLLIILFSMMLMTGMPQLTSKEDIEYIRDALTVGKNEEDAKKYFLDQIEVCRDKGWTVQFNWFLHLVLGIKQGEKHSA

N#Cc1c(N)nc(N)nc1N[C@H](c1nc2c(F)ccc(Cl)c2c(=O)n1-c1cccnc1)C1CC1 [GS-9901]
EC50 [1]: 1.6 nM
EC90 (Rattus norvegicus): 31.5 nM
clearance [2]: 7.17 mL/min/kg
EC50 [3]: 581 nM
EC90 [4]: 21 nM
inhibition in vivo at 3 mg/kg [5]: > 90%
half-life [6]: 2.89 h
IC50 [7]: 190 nM
MRT [8]: 2.01 h
Cmax [9]: 1780 nM
bioavailability [10]: 57%
half-life [11]: 2.45 h
Ratio IC50 [12]: 750
